Data on one molecule can be found in ChEMBL document CHEMBL4261600 (Eur J Med Chem, 2018).

What is called GI50 is the concentration giving 50% growth inhibition. As usually defined, the AUC(0-t) is the area under the concentration-time curve up to a stated or last time point. A higher AUC(0-t) goes with more exposure.

Series [1] deals with Mitogen-activated protein kinase 8 (Homo sapiens) (UniProt P45983). The series can be described thus: Binding affinity to wild-type human full length JNK1 (M1 to Q384 residues) expressed in mammalian expression system assessed as remaining unbound target protein level at 1000 nM by Kinomescan method relative to control. The method in brief:
(§1)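 KINOMEscan competition binding profile across a panel of 468 kinases and mutants, with the inhibitor tested at a single concentration of 1 μM. Binding is reported as percent of control, meaning signal relative to a DMSO control.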

Series [2] addresses Serine/threonine-protein kinase Sgk1 (Homo sapiens) (UniProt O00141). Nature of the series: Binding affinity to wild-type human partial length SGK (I60 to L431 residues) expressed in mammalian expression system assessed as remaining unbound target protein level at 1000 nM by Kinomescan method relative to control.
The target in series [3] is Mitogen-activated protein kinase kinase kinase 6 (Homo sapiens) (UniProt O95382). The series can be described thus: Binding affinity to wild-type human partial length ASK2 (M278 to R972 residues) expressed in mammalian expression system assessed as remaining unbound target protein level at 1000 nM by Kinomescan method relative to control. The method, boiled down: as §1

Series [4] deals with Tyrosine-protein kinase ABL1 (Homo sapiens), P00519 [Q252H]. Nature of the series: Binding affinity to human non-phosphorylated ABL1 Q252H mutant (S229 to K512 residues) expressed in mammalian expression system assessed as remaining unbound target protein level at 1000 nM by Kinomescan method relative to control. The method in brief: (§2)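 KINOMEscan competition-binding profiling across the panel of 468 kinases and mutants, with inhibitor tested at 1 μM. Binding is expressed as percent of control, with DMSO as the reference control.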

Series [5] has as its system Proto-oncogene tyrosine-protein kinase receptor Ret (Homo sapiens), P07949 [V804M]. Nature of the series: Binding affinity to human partial length RET V804M mutant (E713 to D1014 residues) expressed in bacterial expression system assessed as remaining unbound target protein level at 1000 nM by Kinomescan method relative to control. The method in brief: as §2
The target in series [6] is Tyrosine-protein kinase HCK (Homo sapiens) (UniProt P08631). Nature of the series: Binding affinity to wild-type human full length HCK (M22 to P526 residues) expressed in bacterial expression system assessed as remaining unbound target protein level at 1000 nM by Kinomescan method relative to control. The method in brief:
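Single-point competition binding screen across a panel of 468 kinases and mutants, with the inhibitor at 1 μM. Binding is read out as percent of a DMSO control, and targets below 1 percent control were classed as strong binders.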

The target of series [7] is Serine/threonine-protein kinase TBK1 (Homo sapiens) (UniProt Q9UHD2). The series can be described thus: Binding affinity to wild-type human full length TBK1 (M1 to L729 residues) expressed in mammalian expression system assessed as remaining unbound target protein level at 1000 nM by Kinomescan method relative to control. The method in brief: as §1
Series [8] deals with Macrophage-stimulating protein receptor (Homo sapiens) (UniProt Q04912). Nature of the series: Binding affinity to wild-type human partial length MST1R (I1057 to L1363 residues) expressed in bacterial expression system assessed as remaining unbound target protein level at 1000 nM by Kinomescan method relative to control.
Chain of Macrophage-stimulating protein receptor (Homo sapiens) (Q04912 25-304 limits assumed): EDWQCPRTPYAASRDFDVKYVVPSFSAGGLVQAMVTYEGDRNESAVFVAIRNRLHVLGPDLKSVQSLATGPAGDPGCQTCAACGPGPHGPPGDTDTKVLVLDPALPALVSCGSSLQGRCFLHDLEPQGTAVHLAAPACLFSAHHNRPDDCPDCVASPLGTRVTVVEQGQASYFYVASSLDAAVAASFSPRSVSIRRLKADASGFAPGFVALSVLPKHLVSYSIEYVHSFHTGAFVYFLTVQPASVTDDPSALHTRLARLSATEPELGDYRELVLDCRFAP
Chain of Macrophage-stimulating protein receptor (Homo sapiens) (Q04912 310-1400 limits assumed): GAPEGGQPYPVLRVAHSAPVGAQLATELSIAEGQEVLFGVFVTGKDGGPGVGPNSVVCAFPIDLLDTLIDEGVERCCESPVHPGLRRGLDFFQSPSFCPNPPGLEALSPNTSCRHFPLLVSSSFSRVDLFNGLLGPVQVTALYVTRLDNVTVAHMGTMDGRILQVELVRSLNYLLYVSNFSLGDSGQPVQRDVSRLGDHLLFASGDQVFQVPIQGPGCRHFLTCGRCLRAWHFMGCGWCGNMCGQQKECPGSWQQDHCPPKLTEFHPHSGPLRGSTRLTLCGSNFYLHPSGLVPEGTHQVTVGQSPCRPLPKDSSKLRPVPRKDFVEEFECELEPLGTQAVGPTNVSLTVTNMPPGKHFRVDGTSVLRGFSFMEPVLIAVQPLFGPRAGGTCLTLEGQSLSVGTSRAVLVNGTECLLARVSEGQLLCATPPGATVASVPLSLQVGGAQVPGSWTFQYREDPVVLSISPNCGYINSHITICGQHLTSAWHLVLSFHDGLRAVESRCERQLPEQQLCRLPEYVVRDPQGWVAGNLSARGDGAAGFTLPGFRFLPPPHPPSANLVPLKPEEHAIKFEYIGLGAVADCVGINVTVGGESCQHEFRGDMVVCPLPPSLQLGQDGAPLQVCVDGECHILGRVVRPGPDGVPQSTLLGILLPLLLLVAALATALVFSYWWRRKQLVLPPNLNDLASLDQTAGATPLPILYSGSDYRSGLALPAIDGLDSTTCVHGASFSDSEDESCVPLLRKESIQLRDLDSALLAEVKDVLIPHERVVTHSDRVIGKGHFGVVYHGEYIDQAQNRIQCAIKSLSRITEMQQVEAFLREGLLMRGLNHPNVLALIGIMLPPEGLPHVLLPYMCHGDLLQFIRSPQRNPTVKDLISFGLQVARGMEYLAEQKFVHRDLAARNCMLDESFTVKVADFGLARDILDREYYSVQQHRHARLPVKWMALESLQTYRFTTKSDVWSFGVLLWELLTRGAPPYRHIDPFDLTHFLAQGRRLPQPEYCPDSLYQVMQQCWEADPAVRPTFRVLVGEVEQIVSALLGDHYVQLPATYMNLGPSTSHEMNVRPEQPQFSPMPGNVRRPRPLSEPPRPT
Series [9] deals with ALK tyrosine kinase receptor (Homo sapiens), Q9UM73 [C1156Y]. The series can be described thus: Binding affinity to wild-type human partial length ALK C1156Y mutant (I1088 to E1409 residues) expressed in mammalian expression system assessed as remaining unbound target protein level at 1000 nM by Kinomescan method relative to control. The method, boiled down: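 Profiled in a KINOMEscan binding panel with the inhibitor at a single concentration of 1 μM. Binding to each kinase was read out as percent of control, relative to a DMSO control. Strong binders were defined as those with a percent control value below 1.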
Chain of ALK tyrosine kinase receptor (Homo sapiens), Q9UM73 [C1156Y] (Q9UM73 whole entry C1156Y, looked up, the tested form may be a part): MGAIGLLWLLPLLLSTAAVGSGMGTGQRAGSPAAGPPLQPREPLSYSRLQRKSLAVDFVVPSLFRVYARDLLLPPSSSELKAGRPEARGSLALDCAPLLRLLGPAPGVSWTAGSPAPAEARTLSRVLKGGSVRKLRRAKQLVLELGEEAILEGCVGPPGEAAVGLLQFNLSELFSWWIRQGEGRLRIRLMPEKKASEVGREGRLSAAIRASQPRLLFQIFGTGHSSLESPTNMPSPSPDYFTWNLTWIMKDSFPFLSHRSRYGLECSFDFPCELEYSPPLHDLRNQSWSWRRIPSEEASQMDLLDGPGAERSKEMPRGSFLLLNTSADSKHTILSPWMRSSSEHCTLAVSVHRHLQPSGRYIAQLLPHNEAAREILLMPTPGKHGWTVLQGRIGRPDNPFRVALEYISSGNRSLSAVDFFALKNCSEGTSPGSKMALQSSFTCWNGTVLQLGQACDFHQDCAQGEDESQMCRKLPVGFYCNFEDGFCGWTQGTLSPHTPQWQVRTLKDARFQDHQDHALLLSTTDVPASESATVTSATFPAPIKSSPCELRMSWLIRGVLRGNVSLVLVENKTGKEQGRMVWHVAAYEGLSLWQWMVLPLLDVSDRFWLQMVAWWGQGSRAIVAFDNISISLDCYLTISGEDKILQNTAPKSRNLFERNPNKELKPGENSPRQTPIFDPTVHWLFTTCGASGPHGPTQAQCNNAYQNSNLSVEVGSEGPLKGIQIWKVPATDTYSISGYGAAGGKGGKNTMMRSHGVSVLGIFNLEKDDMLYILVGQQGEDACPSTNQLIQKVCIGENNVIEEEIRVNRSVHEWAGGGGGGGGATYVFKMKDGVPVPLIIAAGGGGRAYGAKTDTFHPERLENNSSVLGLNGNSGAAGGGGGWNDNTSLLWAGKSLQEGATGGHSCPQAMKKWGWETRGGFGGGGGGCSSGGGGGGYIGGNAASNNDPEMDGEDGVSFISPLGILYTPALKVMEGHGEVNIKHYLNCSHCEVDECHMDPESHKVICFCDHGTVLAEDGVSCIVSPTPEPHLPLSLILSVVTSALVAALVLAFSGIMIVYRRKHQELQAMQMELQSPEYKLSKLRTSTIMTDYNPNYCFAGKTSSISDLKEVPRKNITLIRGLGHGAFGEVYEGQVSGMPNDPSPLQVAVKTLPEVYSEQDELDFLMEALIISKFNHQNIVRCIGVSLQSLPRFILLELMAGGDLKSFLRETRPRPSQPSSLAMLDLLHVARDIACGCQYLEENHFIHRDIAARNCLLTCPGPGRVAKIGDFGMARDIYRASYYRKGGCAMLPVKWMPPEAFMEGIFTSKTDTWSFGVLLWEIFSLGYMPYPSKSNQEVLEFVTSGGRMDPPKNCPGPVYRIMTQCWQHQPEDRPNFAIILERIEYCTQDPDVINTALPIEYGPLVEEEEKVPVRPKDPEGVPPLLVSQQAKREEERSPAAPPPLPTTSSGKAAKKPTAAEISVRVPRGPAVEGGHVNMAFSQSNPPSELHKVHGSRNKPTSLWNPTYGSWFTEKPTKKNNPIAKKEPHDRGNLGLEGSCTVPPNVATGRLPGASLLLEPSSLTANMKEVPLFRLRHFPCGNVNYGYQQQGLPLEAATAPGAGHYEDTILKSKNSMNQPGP

Series [10] deals with Interleukin-1 receptor-associated kinase 4 (Homo sapiens) (UniProt Q9NWZ3). Nature of the series: Binding affinity to wild-type human partial length IRAK4 (M1 to S460 residues) expressed in mammalian expression system assessed as remaining unbound target protein level at 1000 nM by Kinomescan method relative to control. The method in brief:
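KINOMEscan binding panel of 468 kinases/mutants. Inhibitor was tested at a single concentration of 1 μM. Binding is reported as percent of control, defined relative to a DMSO control.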

For series [11], the target named is Tyrosine-protein kinase SYK (Homo sapiens) (UniProt P43405). Nature of the series: Binding affinity to wild-type human partial length SYK (D354 to N635 residues) expressed in bacterial expression system assessed as remaining unbound target protein level at 1000 nM by Kinomescan method relative to control.
Series [12] deals with COLO 205. The series can be described thus: Antiproliferative activity against human COLO205 cells after 72 hrs by Celltiter-Glo assay. The settings on record: COLO 205, 72 h. Type of series: functional. The method in brief:
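Cells seeded at 3000/well in 96-well plates, exposed to serially diluted compound for 72 h at 37 °C, 5% CO2. Viability read by CellTiter-Glo luminescence and normalized to DMSO control. GI50 derived from curve fit, mean of three independent measurements. Culture media: DMEM/10% FBS for adherent lines; IMDM for MV4-11 and MEC-1/2; RPMI 1640 for suspension lines and CHL.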

Series [13] concerns the target cAMP-dependent protein kinase catalytic subunit alpha (Homo sapiens) (UniProt P17612). The series can be described thus: Binding affinity to wild-type human partial length PKAC-alpha (G10 to F351 residues) expressed in bacterial expression system assessed as remaining unbound target protein level at 1000 nM by Kinomescan method relative to control.
Series [14] addresses Death-associated protein kinase 2 (Homo sapiens) (UniProt Q9UIK4). Nature of the series: Binding affinity to wild-type human full length DAPK2 (M1 to S370 residues) expressed in bacterial expression system assessed as remaining unbound target protein level at 1000 nM by Kinomescan method relative to control. The method, boiled down:
as §1

Series [15] concerns Tyrosine-protein kinase ABL1 (Homo sapiens), P00519 [T315I]. Nature of the series: Binding affinity to human non-phosphorylated ABL1 T315I mutant (S229 to K512 residues) expressed in mammalian expression system assessed as remaining unbound target protein level at 1000 nM by Kinomescan method relative to control. The method, boiled down:
as §2

Series [16] deals with Cyclin-dependent kinase 9 (Homo sapiens, UniProt P50750). Nature of the series: Binding affinity to wild-type human full length CDK9 (M1 to F372 residues) expressed in bacterial expression system assessed as remaining unbound target protein level at 1000 nM by Kinomescan method relative to control. The method, boiled down:
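KINOMEscan competition binding panel run at 1 μM inhibitor; binding reported as percent of DMSO control (remaining target bound versus vehicle).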

For series [17], the target named is Serine/threonine-protein kinase 38-like (Homo sapiens) (UniProt Q9Y2H1). The series can be described thus: Binding affinity to wild-type human partial length NDR2 (N34 to E447 residues) expressed in bacterial expression system assessed as remaining unbound target protein level at 1000 nM by Kinomescan method relative to control.
Chain of Serine/threonine-protein kinase 38-like (Homo sapiens) (Q9Y2H1 2-464 limits assumed): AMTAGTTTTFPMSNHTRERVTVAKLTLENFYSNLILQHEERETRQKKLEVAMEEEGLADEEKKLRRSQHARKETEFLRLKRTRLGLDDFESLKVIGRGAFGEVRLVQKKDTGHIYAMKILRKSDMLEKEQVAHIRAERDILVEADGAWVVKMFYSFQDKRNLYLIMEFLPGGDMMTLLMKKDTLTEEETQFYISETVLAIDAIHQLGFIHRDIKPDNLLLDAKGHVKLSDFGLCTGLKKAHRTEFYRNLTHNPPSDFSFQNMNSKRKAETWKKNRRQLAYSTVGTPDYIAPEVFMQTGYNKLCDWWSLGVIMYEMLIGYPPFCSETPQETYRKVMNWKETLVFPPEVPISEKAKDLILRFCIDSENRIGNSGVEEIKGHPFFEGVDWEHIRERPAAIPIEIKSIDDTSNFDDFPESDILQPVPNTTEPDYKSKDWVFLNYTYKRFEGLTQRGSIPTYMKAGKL
A short description of series [18]: AUC (0 to t) in Sprague-Dawley rat at 20 mg/kg, po by LC-MS/MS analysis. It is filed as ADME, organism-based. As to conditions: in vivo. The method in brief:
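Non-compartmental PK. Male SD rats 190-210 g, mice and beagle dogs acclimatized one week, fasted 12 h with water, split into iv and po groups (mice 48, rats 6, dogs 6). iv 3/3/2 mg/kg (mice/rats/dogs); po 10/20/10 mg/kg; vehicle DMSO in 5% glucose water. Blood at 2 or 5 to 720 min; plasma protein-precipitated with methanol, caffeine internal standard, LC-MS/MS.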

Chain of Tyrosine-protein kinase HCK (Homo sapiens) (P08631 2-526 limits assumed): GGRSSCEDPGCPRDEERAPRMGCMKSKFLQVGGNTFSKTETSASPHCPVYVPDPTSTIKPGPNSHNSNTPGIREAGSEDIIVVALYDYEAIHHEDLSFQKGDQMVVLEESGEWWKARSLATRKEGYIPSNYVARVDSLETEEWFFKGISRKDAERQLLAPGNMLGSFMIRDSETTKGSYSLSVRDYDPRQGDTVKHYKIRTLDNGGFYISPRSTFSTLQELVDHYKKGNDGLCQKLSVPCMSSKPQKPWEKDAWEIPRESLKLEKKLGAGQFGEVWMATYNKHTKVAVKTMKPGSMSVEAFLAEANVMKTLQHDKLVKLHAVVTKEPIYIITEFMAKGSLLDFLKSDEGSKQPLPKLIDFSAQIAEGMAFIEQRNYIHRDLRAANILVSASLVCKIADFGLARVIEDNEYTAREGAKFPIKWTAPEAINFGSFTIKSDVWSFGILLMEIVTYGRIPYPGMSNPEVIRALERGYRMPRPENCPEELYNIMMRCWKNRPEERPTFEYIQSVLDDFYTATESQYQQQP
Chain of Mitogen-activated protein kinase 8 (Homo sapiens) (P45983 whole entry, the tested form may be a part): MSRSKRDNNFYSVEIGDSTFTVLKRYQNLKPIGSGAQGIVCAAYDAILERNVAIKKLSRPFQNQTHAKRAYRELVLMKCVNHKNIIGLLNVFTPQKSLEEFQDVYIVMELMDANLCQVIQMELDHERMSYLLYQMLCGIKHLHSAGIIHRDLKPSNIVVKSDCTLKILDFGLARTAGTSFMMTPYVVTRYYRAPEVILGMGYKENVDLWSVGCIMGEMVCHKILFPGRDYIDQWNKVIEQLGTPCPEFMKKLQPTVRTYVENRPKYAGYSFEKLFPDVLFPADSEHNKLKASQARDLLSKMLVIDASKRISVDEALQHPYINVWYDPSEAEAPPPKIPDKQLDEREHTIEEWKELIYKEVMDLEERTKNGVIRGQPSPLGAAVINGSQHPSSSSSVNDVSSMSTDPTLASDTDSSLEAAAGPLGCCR
Chain of Cyclin-dependent kinase 9 (P50750 whole entry, the tested form may be a part): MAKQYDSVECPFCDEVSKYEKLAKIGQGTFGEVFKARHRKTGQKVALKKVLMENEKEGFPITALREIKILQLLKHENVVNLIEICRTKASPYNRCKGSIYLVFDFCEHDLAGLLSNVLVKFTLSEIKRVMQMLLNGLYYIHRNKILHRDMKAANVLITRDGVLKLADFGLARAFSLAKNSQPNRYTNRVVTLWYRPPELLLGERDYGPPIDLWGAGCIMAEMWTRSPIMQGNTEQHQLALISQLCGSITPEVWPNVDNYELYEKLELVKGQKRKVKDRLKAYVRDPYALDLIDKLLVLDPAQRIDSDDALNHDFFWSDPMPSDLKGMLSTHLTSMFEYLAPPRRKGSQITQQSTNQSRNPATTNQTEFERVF

For `COCCN[C@H]1CC[C@H](Nc2cc(-c3csc(NCC4(C#N)CCOCC4)n3)c(Cl)cn2)CC1`, the Activity in series [1] turned out to be 4.8%; in series [2] it was 70%; in series [3], 86%; in series [4], 97%; in series [5], 98%; in series [6], 100%. Further, the Activity in series [7] was 86%; in [8] it was 92%; in series [9] it was 86%; in [10] it was 81%; in series [11], 93%; in series [13], 87%. Besides, the Activity in series [14] was 95%; in series [15] it was 100%; in [16] it was 0.9%; in series [17], 78%. For the same molecule, the GI50 in [12] is 14 nM. The AUC(0-t) in [18] was found to be 1780 ng·h/mL.
